Laboratory results: paper PMC11542726 (Methods in enzymology, 2024)
Entries after “also recorded” stand apart in the source; their conditions may differ.

Tests used:
Crk SH2 [1] = assay: Fluorescence polarization; format: mouse Crk protein 1 – 118 identical to human CRK protein; conditions: direct binding; various concentrations of FAM-conjugated peptides titrated into 4 nM Crk SH2, 20 mM HEPES pH 7.5, 0.025% Triton X-100; 384-well, 480-nm excitation, 535-nm emission; repeated at least three times; Figure 6A
Crk SH2 [2] = assay: FP competition assay: unlabeled peptides vs FAM-DVpYDVPP; format: binding, mouse Crk protein 1 – 118 identical to human CRK protein; conditions: 4 nM FAM-labeled phosphorylated peptide, 150 nM Crk SH2, unlabeled competitor peptides; data not shown
Procedure, shortened: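 Polarization is read as mP values. For each unlabeled peptide, the concentration giving 50% displacement of the FAM probe is obtained by non-linear regression.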

Crk SH2 [3] = assay: Differential scanning fluorimetry; format: binding, mouse Crk protein 1 – 118 identical to human CRK protein; conditions: 10 μM Crk SH2, 10X SYPRO Orange, peptides 0-300 μM, 50 mM HEPES, pH 7.5, 150 mM NaCl; 25 to 95°C at 0.2°C/s; Figure 6B
Procedure, shortened: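 Before dye addition, Crk SH2 (10 μM final) is preincubated with peptides, dispensed from DMSO or buffer, for 30 min at room temperature. SYPRO Orange is then added and samples are melted. Tm is taken from the fluorescence curve or its first derivative as the half-unfolded point. ΔTm is the change in Tm on ligand binding. A DMSO series of 0–2% was also run.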

Crk SH2 vs CrkL SH2 = assay: Comparison of affinity of FAM-DVpYDVPP for Crk SH2 vs CrkL SH2; format: binding, mouse; conditions: comparison in words; assay and values not given

Substance | Increase in FP / polarization (mP) (Crk SH2 [1]) | Competition of binding of Crk SH2 with FAM-DVpYDVPP (Crk SH2 [2]) | Shift of thermal unfolding curve / Tm (Crk SH2 [3]) | Relative affinity, Crk SH2 vs CrkL SH2 (Crk SH2 vs CrkL SH2)
FAM-DVYDVPP | no significant increase in FP is observed; also recorded: No polarization is detected |  |  | 
DVYDVPP |  | much less significantly | no significant shift in Tm was observed; also recorded: no significant binding | 
DVpYDVPP-OH |  | effectively competed out | shift to the right; also recorded: unfolding curves shifted | 
DVFDVPP-OH |  | much less significantly |  | 
FAM-DVpYDVPP | a significant increase in FP is measured |  |  | Crk SH2 showed a higher affinity
